E-sel inducer – induces E-selectin expression in human endothelial cells; hit rate 0.37% among 260,000; AID 686992; activation, % at 7.58 µM; P16581; HUVEC E-selectin immunofluorescence imaging; normalized: neutral wells 0, TNF-alpha wells 100;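 active = mean E-selectin-positive cell signal at least 10% of the positive control, reached in at least 60% of replicates, without over 20% cell loss; inconclusive = no rule given, readout overlaps actives, possibly toxicity-flagged; inactive = the rest, including those meeting only one limit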
Target sequence (P16581 whole entry, looked up): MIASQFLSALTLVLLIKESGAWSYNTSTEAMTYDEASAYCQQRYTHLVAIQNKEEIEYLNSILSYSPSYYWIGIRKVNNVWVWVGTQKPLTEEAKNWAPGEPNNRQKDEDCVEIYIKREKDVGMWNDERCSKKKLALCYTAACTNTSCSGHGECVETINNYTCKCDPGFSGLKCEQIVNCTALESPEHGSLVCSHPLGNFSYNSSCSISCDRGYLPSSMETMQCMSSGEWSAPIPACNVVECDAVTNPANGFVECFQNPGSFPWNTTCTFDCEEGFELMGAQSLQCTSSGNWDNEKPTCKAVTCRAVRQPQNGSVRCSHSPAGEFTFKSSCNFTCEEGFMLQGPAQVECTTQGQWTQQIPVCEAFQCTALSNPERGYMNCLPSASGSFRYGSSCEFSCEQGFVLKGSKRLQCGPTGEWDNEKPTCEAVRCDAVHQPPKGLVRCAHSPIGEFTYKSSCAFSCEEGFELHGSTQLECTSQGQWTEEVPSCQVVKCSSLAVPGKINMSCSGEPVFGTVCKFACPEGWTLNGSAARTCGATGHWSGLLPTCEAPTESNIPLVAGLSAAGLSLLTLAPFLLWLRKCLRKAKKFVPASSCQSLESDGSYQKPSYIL
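Assay system: HUVEC, human umbilical vein endothelial cells / Amount: 3,000 HUVEC/well / Controls: TNF-alpha positive control, DMSO neutral control / Compound dosing: single concentration / Medium: EGM-2 over gelatin coat / Evaluation: percent E-selectin-positive cells / Signal: immunofluorescence imaging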
DENV2 CPE – DENV2-induced cell death inhibition; DENV2-infected cells, cytopathic effect rescue, plate reader; CPE inhibition, % at 9.99 µM; hit rate 1.7% among 350,000; AID 651640; in the data active = CPE inhibition above about 20%, passing the limit was not always enough; inconclusive = no clear call, values can overlap the other calls; tested in BHK-21 cells;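 note: 0% = median of neutral control wells and 100% = median of positive control wells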
Statin myotox sup – suppression of simvastatin myotoxicity | hit rate 0.78% among 330,000 | C2C12 myotubes + simvastatin, ATP luminescence, 48 h; scaled: DMSO 0, geranylgeraniol control 100 | rescue of ATP level, % at 7.49 µM;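 active = mean ATP rescue above about 67%, or every replicate alone reaching that limit, limit read from the data, passing the limit was not always enough; inconclusive = no clear call, values can overlap the other calls; inactive = mean under the limit and some replicate under it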;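 note: myotubes were challenged with 10 µM simvastatin during compound exposure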
An asterisk follows results filed as active; u = inconclusive; x = no result given; ! = a repeat was not active. Rows were chosen to be rich in hits. Some 2.2% of all compounds tested hit in one or more screens of this group.

SMILES	E-sel inducer	DENV2 CPE	Statin myotox sup
COc1ccc(NC(=O)Nc2ccc3c(c2)C(=O)N([C@H](C)CO)C[C@H](C)[C@H](CN(C)C(=O)C2CCCCC2)OCCCC[C@H](C)O3)cc1	1	7	71*
C=CCC[C@@H](Cc1ccc(F)cc1)C(=O)OC[C@H]1CCCN1C(=O)[C@@H](CC=C)CC(=O)N[C@H](CO)Cc1ccccc1	0	-3	-11
O=S(=O)(N[C@@H]1CC[C@@H](CCn2cc(-c3ccc(F)cc3)nn2)O[C@H]1CO)c1ccccc1F	1	-2	3
Cc1nc2scc(C)n2c(=O)c1S(=O)(=O)Nc1ccc(N2CCN(C(=O)C(C)C)CC2)cc1	x	51*	8
CCOc1ccc(CCNC(=O)C2CCCN(c3ncnc4c3nc3n4CCCCC3)C2)cc1 (configuration not stated)	x	4	76*
CCC(=O)Nc1ccc2c(c1)OC[C@@H](C)N(Cc1cccc(F)c1)C[C@H](C)[C@@H](OC)CN(C)C2=O	0	-17	-4
CC(C)(C)NC(=O)Cn1nc(C(F)(F)F)c2c1CCCC2	x	-5	x
Cc1cc(NCc2ccccn2)n2ncc(-c3ccc(Cl)cc3)c2n1	0	-1	x
CCNC(=O)C[C@H]1CC[C@H]2[C@H](COc3ccc(NC(=O)C4CCOCC4)cc3C(=O)N2C)O1	0	-2	15
N#Cc1c(Cl)cccc1N1CCCC1	0	0	-14
Nc1ccn(CC(=O)NCc2ccccc2)c(=O)n1	0	3	-5
O=C(C[C@@H]1C=C[C@H](NC(=O)c2ccncc2)[C@H](CO)O1)NCC1CCCCC1	0	-1	-6
CCOC(=O)N1CCC(NC(=O)c2cc3c(C)nc4ccccc4c3o2)CC1	0	-2	-8
CO[C@@H]1CN(C)C(=O)c2cc(NS(C)(=O)=O)ccc2OC[C@H](C)NC[C@@H]1C	0	5	x
CCNC(=O)C[C@H]1CC[C@H]2[C@@H](COC[C@@H](O)CN2C(=O)C2CCCC2)O1	0	107*	1
C[C@H](CO)N1C[C@H](C)[C@H](CN(C)CC2CCCCC2)Oc2ccc(NC(=O)NC3CCCCC3)cc2C1=O	x	29*	-6
COc1ccc(Cl)cc1-c1cc(C(=O)Nc2ccccc2)[nH]n1	0	-4	-21
COc1ccccc1N1CCN(Cc2nc3ccccc3[nH]2)CC1	x	-6	-1
CCOc1ccc(/C=C2\SC(=S)N(CCC(=O)Nc3cccc(C(=O)O)c3)C2=O)cc1	0	32*	5
C[C@@H](NC(=O)C[C@@H]1CC[C@@H]2[C@H](COC[C@@H](O)CN2Cc2cc(F)ccc2F)O1)c1ccccc1	0	-7	36
COc1ccc(S(=O)(=O)N(C)C[C@H]2OCCCC[C@@H](C)Oc3ccc(NS(=O)(=O)c4cccs4)cc3C(=O)N([C@@H](C)CO)C[C@@H]2C)cc1	0	-12	x
NCCCCCCNC(=O)[C@H]1C[C@H]2C(=O)N[C@@H](Cc3ccccc3)C(=O)N2[C@H]1c1cccc(OCCO)c1	x	21*	x
CCS(=O)(=O)Nc1ccc2c(c1)C(=O)N(C)[C@@H]1CC[C@H](CC(=O)NCc3ccccc3F)O[C@@H]1CO2	0	13	-15
Cc1ccc2oc(C(=O)N(Cc3ccncc3)CC3CCCO3)c(C)c2c1 (configuration not stated)	-1	47*	2
COc1ccc(CNCCC(c2ccccc2)C2CCOC(C)(C)C2)cc1 (configuration not stated)	0	-4	x
SMILES	E-sel inducer	DENV2 CPE	Statin myotox sup
COCCNC(=O)C1(C)CCN(Cc2noc(-c3c(C)noc3C)n2)C1 (configuration not stated)	x	x	4
CC1(C)N=C(N)N=C(N)N1c1cc(Cl)ccc1Cl	x	5	4
CCCN(C)C[C@@H]1Oc2ncc(-c3ccccc3)cc2C(=O)N([C@H](C)CO)C[C@H]1C	x	x	-3
CCCC(=O)Nc1ccc2c(c1)C(=O)N(C)C[C@H](OC)[C@@H](C)CN(C(=O)C1CCCC1)[C@H](C)CO2	0	35*	-4
CCOC(=O)[C@H](O)[C@@H](O)c1cccc([C@H](O)[C@@H](O)C(=O)OCC)c1	0	41*	7
NC(=O)c1cc(-c2ccccc2)nc(N2CCCCCC2)n1	x	x	-24
CCNC(=O)c1cc2c(c(-c3cccc(-c4cncnc4)c3)n1)[C@@H](CCO)N(C(C)=O)C2	0	40*!	-9
CC1(C(=O)NS(=O)(=O)Cc2ccccc2)CCN1C(=O)c1ccc(C2CCCCC2)cc1 (configuration not stated)	0	-5	7
O=C(C1CCOCC1)N1CC(=O)N2[C@H](C1)[C@H](c1ccc(C#Cc3cccc(F)c3)cc1)[C@@H]2CO	0	10	x
CCOc1ccc(CCN2C(=S)N([C@@H](CC(C)C)CN3CCCC3CN3C(=S)NC[C@@H]3Cc3ccc(O)cc3)C[C@@H]2Cc2ccccc2)cc1 (some centres not stated)	0	-11	0
COc1ccc(S(=O)(=O)Nc2ccc3c(c2)C(=O)N([C@@H](C)CO)C[C@@H](C)[C@@H](CN(C)C(=O)Nc2ccc4c(c2)OCO4)OCCCC[C@H](C)O3)cc1	0	10	x
O=C(NCCn1c(-c2ccncc2)nc2ccccc21)[C@H]1CCCN1c1nc(CN2CCCCC2)cs1	0	0	-5
CO[C@H]1CN(C)C(=O)c2cc(NC(C)=O)ccc2OC[C@@H](C)N(Cc2ccccc2C(=O)O)C[C@@H]1C	0	12	13
COCCN(C[C@H]1[C@H](c2ccccc2)[C@@H](CO)N1C(C)=O)C(=O)c1ccncc1	0	26*	-3
OCC[C@@H]1C[C@H](O)[C@@H](O)[C@@]2(CCc3ccccc3CO2)O1	0	7	6
C[C@@H]1CN([C@H](C)CO)C(=O)Cc2cc(NC(=O)CCCCCC(=O)Nc3ccccc3N)ccc2O[C@H]1CN(C)Cc1ccccc1	0	u	39
CCNC(=O)C1(C)CCN(Cc2noc(-c3c(C)noc3C)n2)C1 (configuration not stated)	0	45*	-13
C=CCn1c(=N)n(CC(=O)c2ccc(Cl)cc2)c2ccccc21	x	7	-16
Cc1noc(C)c1S(=O)(=O)N(C)C[C@H]1Oc2ccc(NC(=O)Nc3ccc(F)cc3)cc2CC(=O)N([C@H](C)CO)C[C@H]1C	5	-2	9
COc1cccc(-c2cnc3c(c2)C(=O)N([C@H](C)CO)C[C@@H](C)[C@H](CN(C)Cc2ccccc2)O3)c1	0	27*	37

Source: PubChem
